The source of these data is ChEMBL document CHEMBL1131123, “Extended aromatic furan amidino derivatives as anti-Pneumocystis carinii agents” (J Med Chem, 1998).

Data set [1] relates to Rattus norvegicus. Nature of the data set: In vivo evaluation of iv dosage of the Dicationic furans against Pneumocystis carinii in lung tissue of rats at 10 umol/kg/day. The class given is functional. Put shortly:
(§1)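 Immunosuppressed rat model of P. carinii pneumonia. Compounds are dosed intravenously. Read-out is cysts per g of lung tissue, compared against pooled saline-treated control rats (n = 125). Other details follow ref 2.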

Data set [2] deals with Rattus norvegicus. Nature of the data set: In vivo evaluation of iv dosage of the Dicationic furans against Pneumocystis carinii in lung tissue of rats at 2 umol/kg/day. The class given is functional. The method in brief: as §1
Data set [3] can be described thus: In vivo evaluation of iv dosage of the Dicationic furans against Pneumocystis carinii in rats measured 10 umol/kg/day. The class given is ADME, organism-based. The settings on record: rat. The method in brief:
(§2)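 Intravenous dosing of test dications in immunosuppressed rats infected with P. carinii, following a previously described protocol. Infection is scored by lung cyst burden relative to pooled saline-control animals.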

Data set [4] in a line: In vivo evaluation of iv dosage of the Dicationic furans against Pneumocystis carinii in rats measured 2 umol/kg/day. The class given is ADME, organism-based. The settings on record: rat. The method in brief:
as §2

The test system of data set [5] is Rattus norvegicus. Nature of the data set: In vivo evaluation of iv dosage of the Dicationic furans against Pneumocystis carinii in lung tissue of rats at 3.8 umol/kg/day. The class given is functional. The method in brief: as §1
Data set [6] relates to Rattus norvegicus. Nature of the data set: In vivo evaluation of iv dosage of the furan dications against Pneumocystis carinii in lung tissue of rats at 7.1 umol/kg/day. The class given is functional. The method in brief: as §1
The subject of data set [7] is Rattus norvegicus. Nature of the data set: In vivo evaluation of iv dosage of the Dicationic furans against Pneumocystis carinii in lung tissue of rats at 2.5 umol/kg/day. The class given is functional. The method in brief:
as §1

Data set [8] has as its system Rattus norvegicus. Nature of the data set: In vivo evaluation of iv dosage of the Dicationic furans against Pneumocystis carinii in lung tissue of rats at 0.2 umol/kg/day. The class given is functional. The method in brief: as §1
Data set [9] relates to Rattus norvegicus. Nature of the data set: In vivo evaluation of iv dosage of the Dicationic furans against Pneumocystis carinii in lung tissue of rats at 1.1 umol/kg/day. The class given is functional. Put shortly:
as §1

For data set [10], the system named is Rattus norvegicus. The data set is described as follows: In vivo evaluation of iv dosage of the Dicationic furans against Pneumocystis carinii in lung tissue of rats at 10.8 umol/kg/day. The class given is functional. Put shortly: as §1
Data set [11] has as its system Rattus norvegicus. The data set is described as follows: In vivo evaluation of iv dosage of the Dicationic furans against Pneumocystis carinii in lung tissue of rats at 2.2 umol/kg/day. The class given is functional. The method in brief: as §1
Data set [12] can be described thus: In vivo evaluation of iv dosage of the Dicationic furans against Pneumocystis carinii in rats measured 0.2 umol/kg/day. The settings on record: rat. The class given is ADME, organism-based. The method in brief: as §2
A short description of data set [13]: In vivo evaluation of iv dosage of the Dicationic furans against Pneumocystis carinii in rats measured 1.1 umol/kg/day. The class given is ADME, organism-based. Conditions: rat. The method in brief:
as §2

Data set [14] in a line: In vivo evaluation of iv dosage of the Dicationic furans against Pneumocystis carinii in rats measured 10.8 umol/kg/day. The class given is ADME, organism-based. Conditions: rat. Put shortly:
as §2

The nature of data set [15]: In vivo evaluation of iv dosage of the Dicationic furans against Pneumocystis carinii in rats measured 2.2 umol/kg/day. The class given is ADME, organism-based. Conditions: rat. The method in brief: as §2
The test system of data set [16] is Rattus norvegicus. The data set is described as follows: In vivo evaluation of iv dosage of the Dicationic furans against Pneumocystis carinii in lung tissue of rats at 0.9 umol/kg/day. The class given is functional. The method in brief: as §1
For data set [17], the system named is Rattus norvegicus. The data set is described as follows: In vivo evaluation of iv dosage of the Dicationic furans against Pneumocystis carinii in lung tissue of rats at 1.9 umol/kg/day. The class given is functional. Put shortly: as §1
In data set [18] the test system is Rattus norvegicus. The data set is described as follows: In vivo evaluation of iv dosage of the Dicationic furans against Pneumocystis carinii in lung tissue of rats at 9.4 umol/kg/day. The class given is functional. Put shortly:
as §1

Data set [19] in a line: In vivo evaluation of iv dosage of the Dicationic furans against Pneumocystis carinii in rats measured 0.9 umol/kg/day. The class given is ADME, organism-based. Conditions: rat. The method in brief:
as §2

Data set [20] in a line: In vivo evaluation of iv dosage of the Dicationic furans against Pneumocystis carinii in rats measured 1.9 umol/kg/day. Conditions: rat. The class given is ADME, organism-based. The method in brief:
as §2

The subject of data set [21] is Rattus norvegicus. The data set is described as follows: In vivo evaluation of iv dosage of the Dicationic furans against Pneumocystis carinii in lung tissue of rats at 5 umol/kg/day. The class given is functional. Put shortly:
as §1

Data set [22] in a line: In vivo evaluation of iv dosage of the Dicationic furans against Pneumocystis carinii in rats measured 5 umol/kg/day. The class given is ADME, organism-based. Conditions: rat. Put shortly:
as §2

For data set [23], the system named is Rattus norvegicus. Nature of the data set: In vivo evaluation of iv dosage of the Dicationic furans against Pneumocystis carinii in lung tissue of rats at 0.03 umol/kg/day. The class given is functional. Put shortly: (§3)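 Immunosuppressed rat model of P. carinii pneumonia, with test compounds dosed intravenously per an earlier protocol. Read-out is cyst count per g of lung tissue, compared against pooled saline-treated controls.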

Data set [24] has as its system Rattus norvegicus. Nature of the data set: In vivo evaluation of iv dosage of the Dicationic furans against Pneumocystis carinii in lung tissue of rats at 0.3 umol/kg/day. The class given is functional. Put shortly: as §3
Data set [25] relates to Rattus norvegicus. The data set is described as follows: In vivo evaluation of iv dosage of the Dicationic furans against Pneumocystis carinii in lung tissue of rats at 13.3 umol/kg/day. The class given is functional. The method in brief:
as §3

The subject of data set [26] is Rattus norvegicus. The data set is described as follows: In vivo evaluation of iv dosage of the Dicationic furans against Pneumocystis carinii in lung tissue of rats at 2.7 umol/kg/day. The class given is functional. Put shortly: as §3
A short description of data set [27]: In vivo evaluation of iv dosage of the Dicationic furans against Pneumocystis carinii in rats measured 0.03 umol/kg/day. Conditions: rat. The class given is ADME, organism-based. Put shortly:
as §2

Data set [28] in a line: In vivo evaluation of iv dosage of the Dicationic furans against Pneumocystis carinii in rats measured 0.3 umol/kg/day. The class given is ADME, organism-based. The settings on record: rat. Put shortly: as §2
Data set [29] can be described thus: In vivo evaluation of iv dosage of the Dicationic furans against Pneumocystis carinii in rats measured 13.3 umol/kg/day. The settings on record: rat. The class given is ADME, organism-based. The method in brief: as §2
Data set [30] can be described thus: In vivo evaluation of iv dosage of the Dicationic furans against Pneumocystis carinii in rats measured 2.7 umol/kg/day. The settings on record: rat. The class given is ADME, organism-based. The method in brief:
as §2

In data set [31] the test system is Rattus norvegicus. Nature of the data set: In vivo evaluation of iv dosage of the furan dications against Pneumocystis carinii in lung tissue of rats at 22 umol/kg/day. The class given is functional. Put shortly:
as §1

Turning to `CC(C)/N=C(\N)c1ccc2[nH]c(-c3ccc(-c4nc5cc(/C(N)=N/C(C)C)ccc5[nH]4)o3)nc2c1.Cl`, the Control in data set [1] was 0.11%; in data set [2] it was 31.77. Besides, the Toxicity in data set [3] and in [4] was 0 each time.
Consider `Cl.N=C(NC1CCCC1)c1ccc2[nH]c(-c3ccc(-c4nc5cc(C(=N)NC6CCCC6)ccc5[nH]4)o3)nc2c1`, for which the Control in [5] is recorded as 53.81%.
`Cl.N=C(N)c1ccc2[nH]c(-c3ccc(-c4nc5cc(C(=N)N)ccc5[nH]4)o3)nc2c1` registered a Control in data set [1] of 1.8%.
As for `Cl.N=C(N)c1ccc2[nH]c(-c3ccc(-c4ccc(-c5ccc(-c6nc7cc(C(=N)N)ccc7[nH]6)cc5)o4)cc3)nc2c1`, in [6], the Control is 180%.
With `N=C(NC1CCCC1)c1ccc(-c2ccc(-c3nc4cc(C(=N)NC5CCCC5)ccc4[nH]3)o2)cc1`, the Control in data set [7] was 0.82%.
The compound `CC(C)/N=C(\N)c1ccc(-c2ccc(-c3nc4cc(/C(N)=N\C(C)C)ccc4[nH]3)o2)cc1` gave a Control in data set [1] of 0.13%.
As to `CC(C)NC(=N)c1ccc(-c2ccc(-c3ccc(C(=N)NC(C)C)cc3)o2)cc1`, the Control in [8] is listed as 201.74%; in data set [9], 14%; in [10] it was 0.24%; in data set [11], 10.04%. The Toxicity in [12], in data set [13], in data set [14] and in [15] was 0 throughout.
`N=C(NC1CCCC1)c1ccc(-c2ccc(-c3ccc(C(=N)NC4CCCC4)cc3)o2)cc1`: the Control worked out at 111.65% in [8], 0.13% in data set [16], 0.09% in data set [17] and 0.04% in [18]. The Toxicity in data set [12], in data set [19] and in [20] was 0 in each case.
`N=C(N)c1ccc(-c2ccc(-c3nc4cc(C(=N)N)ccc4[nH]3)o2)cc1` yielded a Control in data set [21] of 50.98%. Moreover, in data set [22], the Toxicity is on record as 0.
Regarding `N=C(N)c1ccc(-c2ccc(-c3ccc(C(=N)N)cc3)o2)cc1` [FURAMIDINE], the Control in data set [23] stood at 26.23%; in data set [24], 6.42%; in [25], 0.73%; in [26], 6.74%. For the same compound, the Toxicity in [27], in [28], in [29] and in [30] was 0 in each case.
Consider `N=C(N)c1ccc(OCCCCCOc2ccc(C(=N)N)cc2)cc1` [PENTAMIDINE], for which the Control in data set [31] was 1.82%.
